Results reported in ChEMBL document CHEMBL1124186, “Synthesis and evaluation of tylosin-related macrolides modified at the aldehyde function: a new series of orally effective antibiotics” (1988).
≈ marks a conversion by molar mass, not a printed value.

Key:
Streptococcus pyogenes [1] = experiment: (§1) In vitro antimicrobial activity against Streptococcus pyogenes C203; format: functional
Streptococcus pyogenes [2] = experiment: as §1; format: functional; remark: listed apart in the source
Streptococcus pyogenes [3] = experiment: In vivo effective dose against experimental infections in rodent caused by Streptococcus pyogenes C203 when administered orally; format: functional; details: po
Staphylococcus aureus = experiment: In vitro antimicrobial activity against Staphylococcus aureus X1; format: functional
Enterococcus faecium = experiment: In vitro antimicrobial activity against Streptococcus faecium X66; format: functional, streptococcus fae-cium
[4] = test system: Staphylococcus epidermidis; experiment: In vitro antimicrobial activity against Staphylococcus epidermidis EPI1; format: functional
Streptococcus pyogenes [5] = experiment: […] effective dose against Streptococcus pyogenes C203 when administered sc; format: functional
How it was run: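 Infected mice (S. pyogenes C203) were treated subcutaneously 1 and 5 h postinfection with 0.25 mL of antibiotic in 10% aqueous ethanol, with tartaric acid added when needed to dissolve it. A range of concentrations was given. The value is the ED50 expressed as mg/kg × 2.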

Streptococcus pyogenes [6] = experiment: In vivo effective dose against experimental infections in rodent caused by Streptococcus pyogenes C203 when administered sc; format: functional
Streptococcus pneumoniae = experiment: In vitro antimicrobial activity against Streptococcus pneumoniae; format: functional
Streptococcus pyogenes [7] = experiment: […] effective dose against Streptococcus pyogenes C203 when administered orally; format: functional; details: po
Haemophilus influenzae = experiment: In vitro antimicrobial activity against Haemophilus influenzae.; format: functional

CC[C@H]1OC(=O)C[C@@H](O)[C@H](C)[C@@H](O[C@@H]2O[C@H](C)[C@@H](O[C@H]3C[C@@](C)(O)[C@@H](O)[C@H](C)O3)[C@H](N(C)C)[C@H]2O)[C@@H](CC=O)C[C@@H](C)C(=O)/C=C/C(C)=C/[C@@H]1CO[C@@H]1O[C@H](C)[C@@H](O)[C@@H](O)[C@H]1OC [MACROCIN]
MIC (Streptococcus pyogenes [1]): 0.25 µg/mL (≈ 0.277 µM) | MIC (Streptococcus pyogenes [2]): 0.25 µg/mL (≈ 0.277 µM) | ED50 (Streptococcus pyogenes [3]): 71 mg/kg | MIC (Staphylococcus aureus): 0.5 µg/mL (≈ 0.554 µM) | MIC (Enterococcus faecium): 2 µg/mL (≈ 2.22 µM) | MIC [4]: 1 µg/mL (≈ 1.11 µM) | ED50 (Streptococcus pyogenes [5]): < 1.2 mg/kg | ED50 (Streptococcus pyogenes [6]): 1.9 mg/kg | MIC (Streptococcus pneumoniae): 1 µg/mL (≈ 1.11 µM) | ED50 (Streptococcus pyogenes [7]): > 80 mg/kg | MIC (Haemophilus influenzae): 16 µg/mL (≈ 17.7 µM)
